# Assay outcomes (PubChem BioAssay)
# ALR H2O2 inh – human ALR oxidase inhibition via reduced H2O2; actives 3.8% (n = 290,000); inhibition, % (test concentration not listed); purified ALR, DTT oxidation, H2O2 HRP-luminol luminescence; P55789; AID 485317;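 active = mean replicate inhibition above about 79%, with every replicate also reaching it, limit read from the data; inconclusive = only one of the two criteria met; inactive = mean below limit and not every replicate reaching it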
# Target sequence (P55789 whole entry, looked up): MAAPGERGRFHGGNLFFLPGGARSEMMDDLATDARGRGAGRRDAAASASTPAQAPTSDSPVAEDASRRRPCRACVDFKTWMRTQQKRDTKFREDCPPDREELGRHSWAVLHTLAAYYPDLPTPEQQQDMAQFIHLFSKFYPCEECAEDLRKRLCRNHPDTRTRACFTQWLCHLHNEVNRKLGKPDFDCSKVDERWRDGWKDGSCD
# Glyco luc inh – N-linked glycosylation inhibition; reporter increase, % at 12.5 µM; AID 588692; actives 0.23% (n = 360,000); D54 ERlucT glycosylation luciferase reporter, 24 h; percent of 100 nM tunicamycin response;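 active = mean luciferase reporter signal, scaled so untreated is 0 and the glycosylation-blocking control 100, at or above a set limit in every replicate; inconclusive = mean reaches the limit but not every replicate does; inactive = mean below the limit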;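 also: luciferase carries N-glycosylation sites so blocking glycosylation raises the light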
# T cell modulator – T cell immune modulation candidate | actives 0.068% (n = 330,000) | response (vesicle binding), % at 7 µM | 2C CD8+ T cell-vesicle binding, flow cytometry; active compounds read low;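 active = response, share of CD8 T cells binding vesicles, and their 90th percentile fluorescence all below set limits, cut at about 80% in these data, passing the limit was not always enough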;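 also: values below 100% mean blocked vesicle binding to the CD8+ T cells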
#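 incubation = binding step 1.5 h, 37 °C, antibody labelling 20 min, ice | test system = 2C mouse CD8+ T cells | read-out basis = percent CD8+ FL2 mean versus row control | controls = Peptide-free naked vesicles (low) and QL9 vesicles with 0.7% DMSO vehicle (high) | detection = flow cytometry of vesicle-bound cells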
# A number is an active result; n = inactive; u = inconclusive; x = no result given. Only a selection was taken, and hits are over-represented in it overall.
SMILES,ALR H2O2 inh,Glyco luc inh,T cell modulator
Cc1ccc2c(C)c(C(=O)N3CCC(O)(c4ccccc4)CC3)oc2c1C,n,n,n
COc1ccc(OC)c2sc(N(CCCN(C)C)C(=O)CCS(=O)(=O)c3ccccc3)nc12,n,n,n
Cc1cccc2cc(/C=N/NC(=O)c3ccccc3O)c(Cl)nc12,n,n,n
COc1ccc(S(=O)(=O)N2CCC(C(=O)N[C@@H](C)C(=O)N3CCCCCC3)CC2)cc1,n,n,n
CC(C)NC(=O)c1ccc2c3n(nc2c1)-c1ccc(Cl)cc1CO3,n,n,n
COc1cc(C(=O)NN2C(=O)NC3(CCC(C)CC3)C2=O)ccc1OC(F)F (stereo not given),x,n,n
CCOC(=O)c1c(C)c(C(=O)N2CCN(C(=O)c3ccco3)CC2)c(C)n1C,n,n,n
CCCCNC(=S)NNC(=O)c1cc(-c2ccncc2)nc2ccccc12,n,n,n
Cc1ccc2nc(N3C(=O)CNC3=S)sc2c1,93,n,n
CCOc1cc(CNc2ccc3[nH]c(=O)[nH]c3c2)ccc1OCC(=O)NC(C)(C)C,91,n,n
Cc1ccc(-c2csc3nc[nH]c(=S)c23)cc1,96.6,n,n
Cn1c(SCC(=O)Nc2ccc3[nH]c(=O)[nH]c3c2)nnc1-c1ccc(F)cc1,99,n,n
CC(OC(=O)c1ccc(NC(=O)CC#N)cc1)C(=O)Nc1ccc2c(c1)OCCO2 (stereo not given),97,n,n
CCc1nn2c(=O)cc(COC(=O)c3cc(Cl)c(OC)c(OC)c3)nc2s1,n,n,n
CC(=O)N1CCN(c2ccc(NCc3cccc4ccccc34)cc2)CC1,99,n,n
Cc1cn(CC(=O)NCC(c2ccccc2)c2ccccc2)c(=O)[nH]c1=O,x,n,x
CC/C(=N\NC(=O)CCC(=O)NCc1ccccc1)c1ccc(O)cc1,99,n,n
CN1C(=O)C(C)(C)c2cc(S(=O)(=O)NCC3CCC(C(=O)NC4CCCCC4)CC3)ccc21 (stereo not given),n,n,n
Cc1ccc(NC(=O)CSc2nc3ccccc3c(=O)n2CCCN2CCCCC2)cc1C,98.2,n,n
O=C(OCC(=O)N1CCN(C(=O)c2ccco2)CC1)c1cc(-c2ccc(Cl)c(Cl)c2Cl)nc2ccccc12,x,n,n
C=CCOc1ccc(CNCc2cccnc2)cc1OCC,94,n,n
Cc1ccc(S(=O)(=O)Nc2ccc(O)c3ccccc23)c(C)c1,95.0,n,n
COc1ccc(OC)c(CNc2ccc3c(c2)nc(C)n3C)c1,85,n,n
Oc1ccc(Oc2ccc3c(C(F)(F)F)cc(C(F)(F)F)nc3n2)cc1,98.8,n,n
COc1ccc(CNc2ccc(N3CCN(C(C)=O)CC3)cc2)cc1OC,x,n,x
SMILES,ALR H2O2 inh,Glyco luc inh,T cell modulator
COc1cccc(NC(=O)CN(C)CC(=O)NCc2ccc3c(c2)OCO3)c1,x,n,n
Cc1cc(C)nc(SC2=CS(=O)(=O)c3ccccc32)n1,n,n,n
S=c1[nH]nc(-c2ccc(Cl)cc2)n1-c1ccc(Cl)cc1,82.2,n,n
Cc1nn(C(C)c2n[nH]c(=S)n2-c2ccc(F)cc2)c(C)c1[N+](=O)[O-] (stereo not given),n,n,n
COc1ccccc1NC(=O)CSC1=NC(=O)C(NC(C)=O)C(=O)N1 (stereo not given),x,n,n
O=S(=O)(c1cccc2cccnc12)N1CCc2ccccc21,n,n,n
COc1ccc(OCCCC(=O)OC(C)C(=O)Nc2ccc(C)cc2)cc1 (stereo not given),n,n,n
O=C(N/N=C(\CC(=O)c1cccs1)C(F)(F)F)c1cccnc1,n,n,n
O=S(=O)(c1ccc(S(=O)(=O)N(Cc2ccccc2)Cc2ccco2)cc1)N1CCCC1,94,n,n
COc1ccccc1Nc1nc(-c2ccccc2)nc2ccccc12,n,n,n
Nc1nc(-c2ccc3c(c2)OCCO3)cs1,99,n,n
Cc1cccc(-n2c(O)c(C=Nc3ccc(O)cc3)c3ccccc3c2=O)n1,99,n,n
N=C1/C(=C\c2ccc(OC(=O)c3ccco3)cc2)C(=O)N=C2SC(N3CCCCC3)=NN12,n,n,n
Cc1ccc(C(=O)NCC(=O)OC(C)C(=O)Nc2ccc(N3CCOCC3)cc2)s1 (stereo not given),93,n,n
CCC(=O)N1CCN(c2ccc(NC(=O)COc3ccccc3[N+](=O)[O-])cc2)CC1,n,n,n
Cc1ccc(C)c(OCc2nc3ccc(S(=O)(=O)Nc4c(C)n(C)n(-c5ccccc5)c4=O)cc3[nH]2)c1,n,n,n
CCOc1ccc(-n2c(SCC(N)=O)nc3sc4c(c3c2=O)CCN(C)C4)cc1,x,n,n
Cc1cccc(CN2C(=O)c3ccccc3S(=O)(=O)c3ccc(C(=O)NCCCN4CCCC4)cc32)c1,n,n,n
CC(C)c1c(O)ccc2c1CC[C@H]1C(C)(C)CCC[C@]21C,x,n,x
O=C(NCCCc1ccccc1)c1cccc(NC(=O)C2CCCCC2)c1,x,n,x
CC(C)(C)c1nnc(NS(=O)(=O)c2cc(Cl)ccc2Cl)s1,n,n,n
C=CCOc1ccc(CNCCO)cc1OCC,x,n,n
CC(O)CN=c1cc(-c2ccccc2)oc2ccc(Cl)cc12 (stereo not given),n,29,n
COc1ccc(-n2c(SCC(=O)Nc3nccs3)nc3sc4c(c3c2=O)CCN(C)C4)cc1,99,n,n
CCO[C@@H]1OC(C(=O)N2CCCCCCC2)=C[C@H](c2csc3ccccc23)[C@H]1CCCO,n,n,n
SMILES,ALR H2O2 inh,Glyco luc inh,T cell modulator
CC(NC(=O)CSc1nc(=O)cc(N)n1-c1ccccc1)c1ccccc1 (stereo not given),n,n,n
Cc1cccc(N(CC(=O)NCCc2ccccc2)C(=O)c2csnn2)c1,n,n,n
COc1ccc(NC(=O)C[C@@H]2C(=O)N(Cc3ccccc3)CC2(C)C)cc1,x,n,x
CSCCC(NC(=O)c1cc(S(=O)(=O)N2CCOCC2)ccc1F)c1nc2ccccc2[nH]1 (stereo not given),n,n,n
COc1cc(-c2c(-c3cc(OC)c(OC)c(OC)c3)noc2C)ccc1F,n,x,n
Cn1cccc1CNCC(O)c1ccccc1 (stereo not given),n,n,n
CN(CCO)c1ccc(C=NNc2ccc([N+](=O)[O-])cc2S(=O)(=O)Nc2ccccc2C(=O)O)cc1,99,n,n
N#CCCn1cc(C(CC(=O)c2ccc(Br)cc2)C(=O)O)c2ccccc21 (stereo not given),91,n,n
CCN(C(=O)CSc1nc2ccc(C)cc2[nH]1)C1CCS(=O)(=O)C1 (stereo not given),n,n,n
CNC[C@H]1OCc2ccccc2-c2ccccc2C(=O)N([C@@H](C)CO)C[C@H]1C,x,n,x
COCCCNC(=S)Nc1ccc2nc(N3CCOCC3)cc(C)c2c1,n,n,n
O=C(c1ccoc1)N1CCCC(N2CCN(c3cccc(Cl)c3)CC2)C1 (stereo not given),93,n,n
O=S(c1ccc2ccccc2c1)c1cnns1 (stereo not given),98.7,n,n
COCCn1c(SCc2cccc(F)c2)nc2cc(C(=O)OC)ccc2c1=O,n,n,n
O=C(CSc1nnc(SCc2ccc(Cl)cc2)s1)N/N=C/c1ccc(Cl)cc1Cl,n,n,n
CCCCC1C(=O)N(c2ccccc2)N(c2ccc(O)cc2)C1=O (stereo not given),n,n,n
CCCN1C(=O)C(=O)N(CC(=O)c2cc(C)n(C3CC3)c2C)C1=O,x,n,n
O=C(N/N=C/c1cccc(O)c1)c1csc2ccccc12,n,n,n
